Screening data as filed in PubChem.
Hsp70 act – Hsp70 transcriptional activators, primary screen, cell-based, HeLa, Hsp70 promoter luciferase, luminescence, 10 µM | HeLa Hsp70 promoter luciferase reporter; scaled: vehicle 0, proteasome-inhibitor control 100% | activation, % at 10 µM | actives 0.04% (n = 200,000) | AID 1203, 2008;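 active = activation above the mean across all tested compounds plus 3 SD, cutoff set per campaign, cut at about 5.5% in these data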
STAT3 act – IL-6 driven STAT3 reporter potentiators, primary screen, U3A cells, luciferase, luminescence, MLSCN library | IL-6 STAT3-luciferase reporter; 100% = signal with IL-6 EC80 alone | AID 871, 2007 | actives 0.91% (n = 190,000) | activation (% of control), % at 5.6 µM;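 active = activation above the screen-wide mean of compound activation plus 3 SD, cut at about 130% in these data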
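system = STAT3-luciferase reporter U3A cells | reagent = IL-6 stimulus at 33 ng/mL final | timing = 1 h compound pre-exposure, 6 h IL-6 stimulation, 37 °C | measured by = luminescence | evaluation = % activation versus median of IL-6-stimulated wells | control set = IL-6-only wells as 100% reference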
PolyA inhibitor – polyadenylation inhibitors in yeast reporter cells, primary screen, luminescence, S. cerevisiae. AID 1875, 2009. activity score, % at 12 µM. S. cerevisiae SKY197-pL101 polyadenylation reporter, beta-gal luminescence; efflux-impaired pdr1/pdr3 knockout yeast; score 100 = 6 SD above DMSO. actives 0.02% (n = 300,000);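 active = lowest replicate activity score at least 50, where 100 means six control SD above control mean; inconclusive = lowest score under 50 but half or more replicates reach 50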;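 also: yeast exposed to compound for 9 h at 30 °C; higher score means more reporter readthrough which indicates perturbed polyadenylation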
AHR act – AHR activators, primary screen, cell-based, luminescence, luciferase reporter, human. activation, % at 5 µM. actives 2.5% (n = 320,000). AID 2796, 2010. AHR-responsive luciferase reporter cells. Aryl hydrocarbon receptor (Homo sapiens), P35869; in the data active = activation above about 47%
HSF1 inh – HSF1 inhibitors in luciferase reporter cells, primary screen, cell-based, NIH3T3, luminescence | NIH3T3-HGL HSE-luciferase, MG132-induced, luminescence 8 h; active compounds read low | activity change, negative = inhibition, % at 7.5 µM (by protocol) | actives 0.77% (n = 300,000);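 active = more than half of replicate wells show activity change below -50%, luminescence cut by over half; inconclusive = some wells, but at most half, below -50%; inactive = no replicate well below -50%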;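 also: luciferase reports HSF-1 transcriptional activity via heat shock element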
PERK inhibitor – block of dimerizer-induced PERK translation repression, primary screen, PERK inhibitor project, CHO PERK-DD cells, SEAP luminescence, HTS | inhibition, % at 5.6 µM | AID 1416, 2008 | CHO PERK-DD fusion, SEAP luminescence translation reporter | Eukaryotic translation initiation factor 2-alpha kinase 3 (Homo sapiens), Q9NZJ5 | actives 0.17% (n = 220,000);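 active = inhibition above the mean inhibition of all tested compounds plus 3 SD, set separately per screening campaign, cut at about 2.9% in these data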;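 also: PERK kinase domain activated by AP20187 dimerizer at 100 nM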
Target sequence (Q9NZJ5 whole entry, looked up, the tested form may be a part): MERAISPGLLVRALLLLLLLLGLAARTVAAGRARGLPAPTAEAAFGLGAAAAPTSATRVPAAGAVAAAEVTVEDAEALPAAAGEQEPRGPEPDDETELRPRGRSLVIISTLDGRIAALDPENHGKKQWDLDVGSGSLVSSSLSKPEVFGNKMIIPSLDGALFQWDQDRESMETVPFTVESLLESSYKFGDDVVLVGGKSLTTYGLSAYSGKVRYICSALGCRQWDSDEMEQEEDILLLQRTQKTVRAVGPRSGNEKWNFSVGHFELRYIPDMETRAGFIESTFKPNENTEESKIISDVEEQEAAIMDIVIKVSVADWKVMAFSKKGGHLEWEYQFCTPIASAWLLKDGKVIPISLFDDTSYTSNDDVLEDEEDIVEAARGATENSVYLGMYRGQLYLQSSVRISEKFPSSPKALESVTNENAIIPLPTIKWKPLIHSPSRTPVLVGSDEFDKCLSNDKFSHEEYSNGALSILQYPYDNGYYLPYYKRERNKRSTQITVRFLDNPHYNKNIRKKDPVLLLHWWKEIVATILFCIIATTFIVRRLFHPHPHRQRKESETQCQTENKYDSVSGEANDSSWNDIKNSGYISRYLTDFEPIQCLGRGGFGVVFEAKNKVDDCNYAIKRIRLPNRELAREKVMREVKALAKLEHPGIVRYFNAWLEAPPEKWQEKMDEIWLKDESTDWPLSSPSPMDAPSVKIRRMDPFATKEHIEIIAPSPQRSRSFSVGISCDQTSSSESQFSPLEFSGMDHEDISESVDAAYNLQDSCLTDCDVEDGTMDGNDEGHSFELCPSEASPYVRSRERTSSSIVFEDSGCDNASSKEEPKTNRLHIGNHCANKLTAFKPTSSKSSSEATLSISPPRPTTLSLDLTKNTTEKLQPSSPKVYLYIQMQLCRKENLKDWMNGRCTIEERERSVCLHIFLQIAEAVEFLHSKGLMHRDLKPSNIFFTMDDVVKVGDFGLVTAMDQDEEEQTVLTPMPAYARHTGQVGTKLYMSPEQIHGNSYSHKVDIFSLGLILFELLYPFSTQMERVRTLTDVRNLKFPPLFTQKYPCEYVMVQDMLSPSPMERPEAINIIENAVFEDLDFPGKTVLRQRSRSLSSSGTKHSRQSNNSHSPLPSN
Of the large screens only hits and unclear results are named; the others gave an inactive call. In the library only some 3.6% were active in any assay of this set; here they are far more common.

Cc1ccc(CN2CCSc3sccc3C2=O)cc1	none
CSc1nsc(N/N=C/c2ccccc2)c1C#N	AHR act 60
O=C(CS(=O)c1ccccc1[N+](=O)[O-])Oc1ccc(Br)cc1 (stereo unspecified)	none
Cc1ccccc1OCC(=O)OCC(=O)c1ccc(OCc2ccccc2)cc1	none
COc1ccccc1OCC(=O)N/N=C/c1c(O)ccc2ccccc12	AHR act 51 (no result: Hsp70 act, STAT3 act, PERK inhibitor)
CC(=O)c1ccc(S(=O)(=O)N2CCN(C(=O)CSC(=S)N3CCCC3)CC2)cc1	none (no result: Hsp70 act, STAT3 act, PERK inhibitor)
COc1cccc(C(=O)N/N=c2\sc3ccccc3n2C)c1	AHR act 73
O=C(Nc1ccc(Br)cn1)c1cccc2ccccc12	AHR act 70.0 (no result: Hsp70 act, STAT3 act, PERK inhibitor)
C=CCn1c(O)c(N=NC(=S)Nc2cccc(OC)c2)c2ccccc21	AHR act 61
CCn1cnc2cc(NCc3nc4ccccc4n3Cc3ccccc3)ccc21	AHR act 73
C=CCNc1ncnc2c1ncn2C1OC(CO)C(O)C1O (stereo unspecified)	PERK inhibitor 3.0
COc1ccc2sc(-c3ccc(N(C)C)cc3)c(C#CC(C)(C)O)c2c1	none (no result: Hsp70 act, STAT3 act, PolyA inhibitor, HSF1 inh, PERK inhibitor)
COc1cccc(/C=N/Nc2snc(SC)c2C#N)c1	AHR act 49 (no result: PolyA inhibitor, HSF1 inh)
CCOc1ccccc1N/C(=C(/C(Cl)=C(Cl)Cl)[N+](=O)[O-])n1cncn1	AHR act 54 (no result: PolyA inhibitor, HSF1 inh)
CC(C(=O)NC1CCCCCC1)c1ccc([N+](=O)[O-])cc1 (stereo unspecified)	none (no result: Hsp70 act, STAT3 act, PERK inhibitor)
CN(CCC#N)C(=O)COC(=O)[C@H](Cc1ccccc1)N1C(=O)c2ccccc2C1=O	AHR act 54 (no result: Hsp70 act, STAT3 act, PERK inhibitor)
Cc1cc(C)cc(OCc2ccc(C(=O)NN)o2)c1	AHR act 78.9 (no result: Hsp70 act, STAT3 act)
CCC(=O)Oc1ccc(C(=O)Nc2c[nH]c(=O)[nH]c2=O)cc1	none
CC(Oc1cccc(Br)c1)C(=O)NNC(=O)CCNC(=O)c1ccccc1Cl (stereo unspecified)	none (no result: Hsp70 act, STAT3 act, PolyA inhibitor, HSF1 inh, PERK inhibitor)
CC1=NN(C(=O)COc2ccc(C)c(C)c2)C(O)(c2ccccc2)C1 (stereo unspecified)	none
Oc1[nH]c2ccccc2c1N=Nc1ccc(C(F)(F)F)cn1	AHR act 55
COc1cccc(C(=O)N[C@@H](CCSC)c2nc3ccccc3[nH]2)c1	none
COc1cc(C2c3c(oc4ccccc4c3=O)C(=O)N2c2nccs2)ccc1O (stereo unspecified)	none (no result: Hsp70 act, STAT3 act)
CC(C)CC(C(=O)OCC(=O)c1c(N)n(C)c(=O)n(C)c1=O)N1C(=O)c2ccccc2C1=O (stereo unspecified)	none
O=C(Nc1ccc2c(c1)OCO2)c1ccc(NC2CC2)c([N+](=O)[O-])c1	AHR act 52
c1ccc2c(c1)ncn2Cc1nnc2sc(-c3ccc4c(c3)OCO4)nn12	AHR act 50
Cc1ccc(C)c(OCCn2ccnc2)c1	none (no result: Hsp70 act, STAT3 act, PERK inhibitor)
Cc1ccc(S(=O)(=O)NCCOc2cc(C)ccc2C)cc1	none (no result: Hsp70 act, STAT3 act, PERK inhibitor)
CN(C(=O)COC(=O)c1ccccc1OCc1ccc(Cl)cc1)c1c(N)n(Cc2ccccc2)c(=O)[nH]c1=O	none (no result: Hsp70 act, STAT3 act, PERK inhibitor)
O=C(Nc1ccc2c(c1)C(=O)NC2=O)c1ccccc1	none (no result: Hsp70 act, STAT3 act, PERK inhibitor)
C(=N\Nc1nn[nH]n1)/c1ccccc1	none
Cc1csc(=Nc2ccccc2)n1C	none
CCN(CC)c1ccc(C(=O)Nc2ccccc2)cc1[N+](=O)[O-]	AHR act 53
O=C(CN1CCN(Cc2ccccc2)CC1)Nc1ccc(Br)cc1	none (no result: Hsp70 act, STAT3 act, PERK inhibitor)
COc1ccc2sc(-c3ccc(N(C)C)cc3)c(C#Cc3cncn3C)c2c1	AHR act 71.2 (no result: Hsp70 act, STAT3 act, PolyA inhibitor, HSF1 inh, PERK inhibitor)
c1ccc(-c2nc(-c3ccccn3)no2)cc1	none
O=C(Nc1ccccc1C(=O)O)c1ccccc1	none
CC(C)CCn1c2ccccc2c2cc(CC(N)=O)ccc21	none (no result: Hsp70 act, STAT3 act)
Cc1cc(/C=C2\NC(=O)N(Cc3ccc(Cl)cc3)C2=O)c(C)n1C	STAT3 act 139 (no result: PolyA inhibitor, HSF1 inh)
c1cncc(CSc2ccc(-c3ccc4c(c3)OCO4)nn2)c1	AHR act 95
Cc1noc(C)c1C(=O)OC(C)C(=O)NC(C)c1ccc(Cl)cc1Cl (stereo unspecified)	none (no result: Hsp70 act, STAT3 act, PolyA inhibitor, HSF1 inh, PERK inhibitor)
COc1ccccc1CC(=O)Nc1ccc2[nH]ncc2c1	none (no result: Hsp70 act, STAT3 act, PERK inhibitor)
COc1ccc(C(=O)NN(C)c2nc(-c3ccccc3)nnc2C(F)(F)F)cc1	none
CC(=O)Nc1ccc(N=Cc2c(O)c(C(=O)Nc3ccccc3)cc3ccccc23)cc1	STAT3 act 144.9
CCCC1CCc2[nH]nc(C(=O)NN)c2C1 (stereo unspecified)	none (no result: Hsp70 act, STAT3 act, PolyA inhibitor, HSF1 inh, PERK inhibitor)
Cc1cccc(Nc2nc(N)c(C#N)c(CC#N)c2C#N)c1	AHR act 50
COc1ccc(NC(=O)c2sc3ncn(CC(=O)N4CCCCC4)c(=O)c3c2C)cc1OC	none (no result: Hsp70 act, STAT3 act, PERK inhibitor)
COc1cccc(C(=O)Oc2ccc(/C=N/Nc3ccc(C(=O)O)cc3)cc2OC)c1	none (no result: Hsp70 act, STAT3 act, PERK inhibitor)
Cc1cc(C2=NNC(=NC3CC3)SC2)c(C)n1-c1c(C)n(C)n(-c2ccccc2)c1=O	none
Oc1ccc(-c2csc(-c3c[nH]c4ccccc34)n2)c(O)c1	STAT3 act 158, AHR act 61
CCSc1nnc(CNc2ccc(C)cc2)n1C	AHR act 75.4
CCCCCCCN(C(=O)CCl)c1cccc(C)c1	HSF1 inh -93
Cc1ccc2c(CN(C)Cc3ccc(Cl)cc3)cc(=O)oc2c1	none (no result: Hsp70 act, STAT3 act, PERK inhibitor)
Cc1ccc(C(=O)CCC(=O)N2CCC(C(N)=O)CC2)s1	none (no result: Hsp70 act, STAT3 act, PolyA inhibitor, HSF1 inh, PERK inhibitor)
Cc1ccc(-c2nc(C#N)c(NCCc3ccccn3)o2)cc1	AHR act 73
CCOc1ccc(-c2cnc(NCc3cccc4ccccc34)n2CCOC)cc1	HSF1 inh -83 (no result: Hsp70 act, STAT3 act, PERK inhibitor)
CCC(=O)N/N=c1/sc2ccccc2n1C	none
NC(=NCc1ccccc1)NC(=O)c1nc(Cl)c(N)nc1N	AHR act 69 (no result: Hsp70 act, STAT3 act, PERK inhibitor)
Cc1ccc(N=Nc2c(N)nn3c(C)cc(C)nc23)cc1	AHR act 58
COc1cc(/C=N/NS(=O)(=O)c2ccc3ccccc3c2)ccc1OCc1ccc(C(=O)O)cc1	HSF1 inh -74 (no result: Hsp70 act, STAT3 act)
CC1=NN(C(N)=S)C(=O)C1N=Nc1cccc(C)c1 (stereo unspecified)	AHR act 64.2 (no result: Hsp70 act, STAT3 act)
CN1CCN(C(=O)c2ccccc2NS(=O)(=O)c2ccc(F)cc2)CC1	none (no result: Hsp70 act, STAT3 act, PolyA inhibitor, HSF1 inh, PERK inhibitor)
